Non-standard residues stand in square brackets, D forms with d. Residues, ends and D or L forms follow the SMILES beside them. Ac5c = NC1(C(=O)O)CCCC1; GABA = NCCCC(=O)O
Assays:
Type in all cases: functional
[1] = species: Mus musculus; assay: Compound was tested for the immunomodulatory activity in vitro expressed as stimulation index by lymphocyte transformation test at 0.01 ug/mL
How it was run: (§1)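 Normal Swiss mouse splenocytes, RBCs lysed with 0.83% NH4Cl in 10 mM Tris pH 7.2, held at 5x10⁶ cells/ml in RPMI with 10% FCS. Cells cultured 72 h at 37°C in CO₂ with PHA-P mitogen and peptide (10, 1, 0.1, 0.01 µg/ml), then [³H]thymidine pulse and 18 h further incubation. Read as DPM ratio to untreated wells; triplicate runs, ±SD.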

[2] = species: Mus musculus; assay: Compound was tested for the immunomodulatory activity in vitro expressed as stimulation index by lymphocyte transformation test at 0.1 ug/mL; how it was run: as §1
[3] = species: Mus musculus; assay: Compound was tested for the immunomodulatory activity in vitro expressed as stimulation index by lymphocyte transformation test at 1 ug/mL; how it was run: as §1
[4] = species: Mus musculus; assay: Compound was tested for the immunomodulatory activity in vitro expressed as stimulation index by lymphocyte transformation test at 10 ug/mL; how it was run: as §1
[5] = species: Mus musculus; assay: Compound was tested for the immunomodulatory activity in vitro expressed as stimulation index by mixed lymphocyte reaction at 0.1 ug/mL
[6] = species: Mus musculus; assay: Compound was tested for the immunomodulatory activity in vitro expressed as stimulation index by mixed lymphocyte reaction at 1 ug/mL
[7] = species: Mus musculus; assay: Compound was tested for the immunomodulatory activity in vitro expressed as stimulation index by mixed lymphocyte reaction at 10 ug/mL
[8] = species: Mus musculus; assay: Compound was tested for the immunomodulatory activity in vitro expressed as stimulation index by mixed lymphocyte reaction 1 ug/mL
[9] = species: Mus musculus; assay: Compound was tested for the immunomodulatory activity in vitro expressed as stimulation index by mixed lymphocyte reaction (MLR) at 10 ug/mL

SMILES	Stimulation index [1]	Stimulation index [2]	Stimulation index [3]	Stimulation index [4]	Stimulation index [5]	Stimulation index [6]	Stimulation index [7]	Stimulation index [8]	Stimulation index [9]
CC[C@@H](C)[C@@H](NC(=O)[C@@H]1CCCN1C(=O)[C@@H](CCC(=O)O)NC(=O)[C@H](C)N)C(=O)N1CCC[C@H]1C(=O)N[C@H](Cc1ccc(O)cc1)C(=O)O	1.17	1.57	1.4	1.22	0.74	0.82	0.72	–	–
CC[C@H](C)[C@H](NC(=O)C1(NC(=O)[C@H](CCC(=O)O)NC(=O)[C@@H](N)C(C)C)CCCC1)C(=O)N1CCC[C@H]1C(=O)N[C@@H](Cc1ccc(O)cc1)C(=O)O (H-VE[Ac5c]IPY-OH)	0.69	0.7	1.09	1.1	0.65	0.86	0.62	–	–
CC[C@@H](C)[C@@H](NC(=O)[C@@H]1CCCN1C(=O)[C@H](CCC(=O)O)NC(=O)[C@H](C)N)C(=O)N1CCC[C@H]1C(=O)N[C@H](Cc1ccc(O)cc1)C(=O)O	1.32	1.27	1.3	1.32	0.84	0.89	0.75	–	–
CC[C@H](C)[C@H](NC(=O)CNC(=O)CNC(=O)[C@@H](N)C(C)C)C(=O)N1CCC[C@H]1C(=O)N[C@@H](Cc1ccc(O)cc1)C(=O)O (H-VGGIPY-OH)	0.93	1.03	1.15	1.22	0.66	0.95	0.88	–	–
CC[C@@H](C)[C@@H](NC(=O)[C@@H]1CCCN1C(=O)[C@H](CCC(=O)O)NC(=O)[C@@H](N)C(C)C)C(=O)N1CCC[C@H]1C(=O)N[C@H](Cc1ccc(O)cc1)C(=O)O	0.82	1.08	1.22	1.18	0.93	–	0.77	0.75	–
CC[C@H](C)[C@H](NC(=O)CCCNC(=O)[C@@H](N)C(C)C)C(=O)N1CCC[C@H]1C(=O)N[C@@H](Cc1ccc(O)cc1)C(=O)O (H-V[GABA]IPY-OH)	0.55	0.73	0.69	0.88	0.67	0.77	–	–	0.74
CC[C@H](C)[C@H](NC(=O)[C@@H]1CCCN1C(=O)[C@H](CCC(=O)O)NC(=O)[C@@H](N)C(C)C)C(=O)N1CCC[C@H]1C(=O)N[C@@H](Cc1ccc(O)cc1)C(=O)O	1.27	1.43	1.5	1.45	1	0.9	0.9	–	–
